Measurements taken from ChEMBL document CHEMBL1124192, “Cyclopentenylcytosine. A carbocyclic nucleoside with antitumor and antiviral properties” (J Med Chem, 1988).
≈ marks a conversion by molar mass, not a printed value. Where “and” joins values, the source holds several entries; their conditions need not be identical. Identical values can stand only once.

Key:
[1] = Ratio of minimum drug concentration to ID50 of the compound ([…] strain); assay type: ADME; settings: read-out: Therapeutic index
P388 [2] = test: (§1) Log cell kill at the end of treatment at dose 1 mg/kg administered intraperitoneally; assay type: functional, Mus musculus; settings: route intraperitoneal
L1210 [3] = test: as §1; assay type: functional, Mus musculus; settings: route intraperitoneal
P388 [4] = test: Compound was tested for antitumor activity against P388/ara-C leukemia in mouse at dose 1.5 mg/kg administered intraperitoneally in experiment 1; assay type: functional; settings: P388, ip, route intraperitoneal
Outline: (§2)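 Mice bearing L1210, L1210/ara-C, P388 or P388/ara-C leukaemia. Tumour implanted at the site each line names: ip, sc or ic. Drug given ip in physiologic saline on a QD1-9 schedule, at several dose levels per experiment. Life-span runs ended on day 30. Read-out is median % increase in life span versus tumoured untreated controls, with long-term survivors included.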

Human alphaherpesvirus 3 [5] = test: Compound was tested for antiviral activity against Varicella-Zoster from human diploid foreskin cells in mono layer culture at 0.1 ug/ml; assay type: functional
Outline: (§3)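 VZV isolate DM625 on Huf cells (human diploid foreskin monolayers). Inoculum was left on after 1 h adsorption at 37 °C. Drug overlay in MEM + 2% FBS without agarose, refed with fresh drug at 72 h, in 2% CO2. Cells fixed in 10% formalin and stained with methylene blue; plaques counted day 6. % plaque reduction versus untreated virus controls, triplicates.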

L1210 [6] = test: Compound was tested for antitumor activity against L1210 leukemia in mouse at dose 2.25 mg/kg administered intraperitoneally in experiment 2; assay type: functional; settings: L1210, ip, route intraperitoneal; outline: as §2
Cytomegalovirus [7] = test: Log value for antiviral activity against Cytomegalovirus (AD169) from MRC5 diploid human embryonic lung cells at 1 ug/mL; assay type: functional
Outline: (§4)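 CMV AD169 yield reduction in MRC5 cells. Subconfluent monolayers infected at MOI 0.2 PFU/cell for 1.5 h at 37 °C, rinsed, then fed drug in MEM + 2% FBS, in duplicate. Drug refed on day 3, cultures harvested on day 6 by freeze-thaw and pooled. Yield titrated by plaque assay under 0.25% agarose overlay for 5–6 days, then formalin-fixed and methylene blue-stained for plaque counts.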

P388 [8] = test: Compound was tested for antitumor activity against P388/ara-C leukemia in mouse at dose 1.5 mg/kg administered intraperitoneally in experiment 2; assay type: functional; settings: P388, ip, route intraperitoneal; outline: as §2
Human alphaherpesvirus 3 [9] = test: Compound was tested for antiviral activity against Varicella-Zoster from human diploid foreskin cells in mono layer culture at 0.01 ug/ml; assay type: functional; outline: as §3
Vero [10] = test: Cytotoxicity of compound was determined by reduction in number of viable vero monolayer cells after treatment with 10 ug/mL for 4 days; assay type: functional, Chlorocebus sabaeus
Outline: (§5)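 Vero monolayers in duplicate cultures, exposed to each drug concentration in medium at 37 °C in a CO2 incubator for 4 days. Viable cells counted by trypan blue exclusion, and % reduction calculated against untreated control cultures.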

Cytomegalovirus [11] = test: Log value for antiviral activity against Cytomegalovirus (AD169) from MRC5 diploid human embryonic lung cells at 10 ug/mL; assay type: functional; outline: as §4
L1210 [12] = test: Compound was tested for antitumor activity against L1210 leukemia in mouse at dose 1.5 mg/kg administered subcutaneously in experiment 1; assay type: functional; settings: L1210, sc, route subcutaneous; outline: as §2
Human alphaherpesvirus 3 [13] = test: Compound was tested for antiviral activity against Varicella-Zoster from human diploid foreskin cells in mono layer culture at 100 ug/ml; assay type: functional; outline: as §3
Mus musculus [14] = test: Compound was tested for antitumor activity against human A549 lung tumor xenografts in athymic mice at dose 1.5 mg/kg administered subrenal capsule in experiment 1; assay type: functional
[15] = Ratio of minimum drug concentration to ID50 of the compound (Adames strain); assay type: ADME; settings: read-out: Therapeutic index
M5076 = test: Log cell kill at the end of treatment at dose 0.5 mg/kg administered intraperitoneally; assay type: functional, Mus musculus; settings: route intraperitoneal
L1210 [16] = test: Compound was tested for antitumor activity against L1210 leukemia in mouse at dose 1 mg/kg administered intraperitoneally in experiment 1; assay type: functional; settings: L1210, ip, route intraperitoneal; outline: as §2
Yellow fever virus = test: Inhibitory dose of compound required to inhibit cytopathogenic effects of yellow fever virus with asibi strain in vero cells; assay type: functional; settings: read-out: ID50 (the source's name)
Punta Toro virus = test: Tested for inhibition of virus-induced cytopathogenic effect and cytotoxicity of compound against Punta toro virus with adames strain in vero cell; assay type: functional
L1210 [17] = test: Number of 60-day survivors out of 10 tested at dose 1 mg/kg administered intraperitoneally; assay type: functional, Mus musculus; settings: route intraperitoneal
Human alphaherpesvirus 3 [18] = test: Compound was tested for antiviral activity against Varicella-Zoster from human diploid foreskin cells in mono layer culture at 32 ug/ml; assay type: functional; outline: as §3
L1210 [19] = test: Compound was tested for antitumor activity against L1210/ara-C leukemia in mouse at dose 1 mg/kg administered intraperitoneally; assay type: functional; settings: L1210, ip, route intraperitoneal; outline: as §2
L1210 [20] = test: Compound was tested for antitumor activity against L1210 leukemia in mouse at dose 1 mg/kg administered subcutaneously in experiment 2; assay type: functional; settings: L1210, sc, route subcutaneous; outline: as §2
Cytomegalovirus [21] = test: Log value for antiviral activity against Cytomegalovirus (AD169) from MRC5 diploid human embryonic lung cells at 0.1 ug/mL; assay type: functional; outline: as §4
L1210 [22] = test: Median percent increase in life span of tumored, treated mice relative to tumored, untreated controls after intraperitoneal dose 4 mg/kg daily (every 4th day); assay type: functional; settings: Mus musculus, L1210, ip
L1210 [23] = test: Number of 60-day survivors out of 10 tested at dose 2.25 mg/kg administered intraperitoneally; assay type: functional, Mus musculus; settings: route intraperitoneal
[24] = tested on: Vesicular stomatitis virus; test: Inhibitory dose of compound required to inhibit cytopathogenic effects of vesicular stomatitis RNA virus with indiana strain in L929 cells; assay type: functional
Mus musculus [25] = test: Compound was tested for antitumor activity against human MX-1 mammary tumor xenografts in athymic mice at dose 1.5 mg/kg administered subrenal capsule in experiment 1; assay type: functional
Human alphaherpesvirus 3 [26] = test: Compound was tested for antiviral activity against Varicella-Zoster from human diploid foreskin cells in mono layer culture at 1 ug/ml; assay type: functional; outline: as §3
L1210 [27] = test: Compound was tested for antitumor activity against L1210/ara-C leukemia in mouse at dose 2.25 mg/kg administered intraperitoneally; assay type: functional; settings: L1210, ip, route intraperitoneal; outline: as §2
Vero [28] = test: Cytotoxicity of compound was determined by reduction in number of viable vero monolayer cells after treatment with 320 ug/mL for 4 days; assay type: functional, Chlorocebus sabaeus; outline: as §5
[29] = tested on: unidentified influenza virus; test: Tested for inhibition of virus-induced cytopathogenic effect and cytotoxicity of compound against influenza virus with A2/Aichi/2/68 strain in MDCK cell; assay type: functional
Human alphaherpesvirus 3 [30] = test: Compound was tested for antiviral activity against Varicella-Zoster from human diploid foreskin cells in mono layer culture at 3.2 ug/ml; assay type: functional; outline: as §3
L1210 [31] = test: Compound was tested for antitumor activity against L1210 leukemia in mouse at dose 1 mg/kg administered intraperitoneally in experiment 2; assay type: functional; settings: L1210, ip, route intraperitoneal; outline: as §2
Vero [32] = test: Cytotoxicity of compound was determined by reduction in number of viable vero monolayer cells after treatment with 0.01 ug/mL for 4 days; assay type: functional, Chlorocebus sabaeus; outline: as §5
L1210 [33] = test: Compound was tested for antitumor activity against L1210 leukemia in mouse at dose 1 mg/kg administered intracerebrally in experiment 2; assay type: functional; settings: L1210, central; outline: as §2
Mus musculus [34] = test: Compound was tested for antitumor activity against human LOX melanoma tumor xenografts in athymic mice at dose 1 mg/kg administered intraperitoneally in experiment 1; assay type: functional; settings: ip, route intraperitoneal
Outline: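 Athymic mice carrying human LOX melanoma. Drug given ip in saline on a QD1-9 schedule, at several dose levels. Life-span experiment ended on day 30. Read-out is % increase in life span versus untreated tumoured controls, with long-term survivors included.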

Cytomegalovirus [35] = test: Log value for antiviral activity against Cytomegalovirus (AD169) from MRC5 diploid human embryonic lung cells at 32 ug/mL; assay type: functional; outline: as §4

Question: For `Nc1ccn([C@@H]2C=C(CO)[C@@H](O)[C@H]2O)c(=O)n1`, which selectivity ratio [1] is on record?
Answer: The selectivity ratio was 3.1.

Question: And the LCK (P388 [2])?
Answer: Its LCK is 0.9.

Question: And the LCK (L1210 [3])?
Answer: The LCK was >6 and >5.8.

Question: What about the ILS at 1.5 mg/kg (P388 [4]) of the same compound?
Answer: The ILS at 1.5 mg/kg was 165%.

Question: And the Plaque reduction (Human alphaherpesvirus 3 [5])?
Answer: The Plaque reduction was 21%.

Question: What about the ILS at 2.25 mg/kg (L1210 [6]) of the same compound?
Answer: The ILS at 2.25 mg/kg was 57%.

Question: And the “Reduction in virus yield” value (Cytomegalovirus [7])?
Answer: The value was 1.4 pfu/ml.

Question: What about the ILS at 1.5 mg/kg (P388 [8]) of the same compound?
Answer: Its ILS at 1.5 mg/kg is 133%.

Question: And the Plaque reduction (Human alphaherpesvirus 3 [9])?
Answer: The Plaque reduction was 0%.

Question: What about the Reduction (Vero [10]) of the same compound?
Answer: Its Reduction is 64%.

Question: And the “Reduction in virus yield” value (Cytomegalovirus [11])?
Answer: The value was 1.9 pfu/ml.

Question: What about the ILS at 1.5 mg/kg (L1210 [12]) of the same compound?
Answer: Its ILS at 1.5 mg/kg is 109%.

Question: And the Plaque reduction (Human alphaherpesvirus 3 [13])?
Answer: Its Plaque reduction is 41%.

Question: What about the ILS at 1.5 mg/kg (Mus musculus [14]) of the same compound?
Answer: Its ILS at 1.5 mg/kg is -59%.

Question: And the selectivity ratio [15]?
Answer: The selectivity ratio was 0.3.

Question: And the LCK (M5076)?
Answer: The LCK was -2.

Question: And the ILS at 1 mg/kg (L1210 [16])?
Answer: The ILS at 1 mg/kg was 212%.

Question: What about the IC50 (Yellow fever virus) of the same compound?
Answer: Its IC50 is 5.05 µg/mL (≈ 21.1 µM).

Question: What about the Virus rating (Punta Toro virus) of the same compound?
Answer: Its Virus rating is 1.5.

Question: What about the No. of survivors (L1210 [17]) of the same compound?
Answer: The No. of survivors was 6.

Question: And the Plaque reduction (Human alphaherpesvirus 3 [18])?
Answer: The Plaque reduction was 36%.

Question: And the ILS at 1 mg/kg (L1210 [19])?
Answer: Its ILS at 1 mg/kg is over 650%.

Question: And the ILS at 1 mg/kg (L1210 [20])?
Answer: The ILS at 1 mg/kg was 83%.

Question: And the “Reduction in virus yield” value (Cytomegalovirus [21])?
Answer: The value was 0.8 pfu/ml.

Question: And the ILS at 4 mg/kg (L1210 [22])?
Answer: Its ILS at 4 mg/kg is 91%.

Question: What about the No. of survivors (L1210 [23]) of the same compound?
Answer: The No. of survivors was 6.

Question: And the ID50 [24]?
Answer: Its ID50 is 0.57 µg/mL and 0.25 µg/mL.

Question: What about the ILS at 1.5 mg/kg (Mus musculus [25]) of the same compound?
Answer: Its ILS at 1.5 mg/kg is 100%.

Question: What about the Plaque reduction (Human alphaherpesvirus 3 [26]) of the same compound?
Answer: The Plaque reduction was 36%.

Question: What about the ILS at 2.25 mg/kg (L1210 [27]) of the same compound?
Answer: Its ILS at 2.25 mg/kg is over 650%.

Question: What about the Reduction (Vero [28]) of the same compound?
Answer: Its Reduction is 67%.

Question: And the Virus rating [29]?
Answer: The Virus rating was 2.4.

Question: And the Plaque reduction (Human alphaherpesvirus 3 [30])?
Answer: The Plaque reduction was 33%.

Question: And the ILS at 1 mg/kg (L1210 [31])?
Answer: The ILS at 1 mg/kg was 201%.

Question: And the Reduction (Vero [32])?
Answer: The Reduction was 0%.

Question: And the ILS at 1 mg/kg (L1210 [33])?
Answer: Its ILS at 1 mg/kg is 42%.

Question: And the ILS at 1 mg/kg (Mus musculus [34])?
Answer: The ILS at 1 mg/kg was 119%.

Question: And the “Reduction in virus yield” value (Cytomegalovirus [35])?
Answer: Its value is 2 pfu/ml.
